High-throughput results deposited in PubChem BioAssay by The Scripps Research Institute Molecular Screening Center.
A selection: hits, their analogues and other compounds. The true share with any hit is near 3.1%.
CHO parental Ca – ATP-evoked calcium signal inhibitors, parental CHO, primary screen, counter-screen for OX1R antagonist project, cell-based, fluorescence, Fluo-8 calcium dye; inhibition, % at 5.6 µM; AID 463079, 2010; parental CHO-K1, ATP-induced calcium, Fluo-8 fluorescence; hit rate 0.63% among 330,000;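 active = inhibition above that plate's mean sample inhibition plus 3 SD, cut at about 26% in these data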
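Assay system – parental CHO cells · Reagent – ATP stimulus · Detection – intracellular calcium via Fluo-8 no-wash fluorescent dye · Evaluation – percent inhibition of ATP-evoked calcium rise, normalized to controls · Controls – ATP wells versus no-ATP DMSO wells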
GalR3 antagonist – GalR3 antagonists in HEK293 cells, primary screen, cell-based, fluorescence readout; Galanin receptor type 3 (Homo sapiens), O60755; HEK293 GalR3-CNG cAMP membrane potential fluorescence; galR3 body fused to GalR1 C-terminus; AID 651719, 2012; hit rate 0.44% among 360,000; inhibition, % at 3 µM;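 active = inhibition above the screen-wide average plus 3 SD, cut at about 13% in these data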;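 also: forskolin and galanin both at EC90 stimulate the cells; cAMP rise reported by CNG channel membrane potential dye signal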
Target sequence (O60755 1-299 limits assumed): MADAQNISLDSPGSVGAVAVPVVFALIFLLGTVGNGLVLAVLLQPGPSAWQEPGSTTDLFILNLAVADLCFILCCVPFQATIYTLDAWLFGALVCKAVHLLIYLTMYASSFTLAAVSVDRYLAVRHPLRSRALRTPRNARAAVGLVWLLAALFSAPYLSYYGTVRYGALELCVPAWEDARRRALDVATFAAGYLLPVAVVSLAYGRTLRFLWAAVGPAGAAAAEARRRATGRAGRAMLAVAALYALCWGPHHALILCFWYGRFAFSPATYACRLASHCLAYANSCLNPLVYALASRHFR
OX1R antag-1 – antagonists of human orexin 1 receptor (OX1R); Orexin/Hypocretin receptor type 1 (Homo sapiens), O43613; OX1R-expressing cells, FRET antagonist read-out; inhibition, % at 6.6 µM; hit rate 1.8% among 330,000; AID 485270, 2010; in the data active = inhibition mostly above about 38%, no sharp cut-off; inactive = mostly below about 40%
GPR7 antagonist – GPR7 receptor antagonists, primary screen, cell-based, fluorescence, single concentration | inhibition, % at 4.4 µM | AID 1861, 2009 | GPR7-expressing cells, fluorescence antagonist assay | Neuropeptides B/W receptor type 1 (Homo sapiens), P48145 | hit rate 1.1% among 290,000; in the data active = inhibition above about 16%, passing the limit was not always enough;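 also: cells stimulated with the agonist NPW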
Target sequence (P48145 whole entry, looked up): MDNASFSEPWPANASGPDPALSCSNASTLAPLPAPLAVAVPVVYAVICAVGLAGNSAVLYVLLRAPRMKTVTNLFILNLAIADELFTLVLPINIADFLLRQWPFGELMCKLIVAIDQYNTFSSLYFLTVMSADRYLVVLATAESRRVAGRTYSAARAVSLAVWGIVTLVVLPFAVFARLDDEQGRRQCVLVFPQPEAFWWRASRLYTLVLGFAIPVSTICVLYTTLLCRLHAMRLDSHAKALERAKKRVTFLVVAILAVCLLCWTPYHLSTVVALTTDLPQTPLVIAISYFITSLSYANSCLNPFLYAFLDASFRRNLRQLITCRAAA
OX1R antag-2 – OX1R (HCRTR1) antagonists, primary screen, fluorescence, CHO/OX1R cells, Fluo-8 calcium, orexin A; Fluo-8 calcium fluorescence; Orexin/Hypocretin receptor type 1 (Homo sapiens), O43613; inhibition, % at 5 µM; hit rate 0.43% among 330,000; AID 434989, 2010;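 active = inhibition above its plate's threshold, mean inhibition of all tested compounds on the plate plus 3 SD, cut at about 37% in these data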
GPR7 antag conf – GPR7 receptor antagonists, confirmation, cell-based, fluorescence, single concentration. shares compounds with GPR7 antagonist. GPR7-expressing cells, calcium fluorescence antagonist mode. inhibition, % at 4.4 µM. hit rate 52% among 2,400; in the data active = inhibition above about 24%;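 also: stimulated with the GPR7 agonist NPW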
MCHR1 antag – MCHR1 antagonists in cells, counter-screen for GPR7 antagonist project, cell-based, fluorescence, human. shares compounds with GPR7 antagonist. MCHR1-expressing cells, fluorescence antagonist assay. inhibition, % at 4.4 µM. hit rate 62% among 2,400. AID 2148, 2009; in the data active = inhibition above about 22%
Numbers stand for hits; – = inactive; · = no result shown.

SMILES | CHO parental Ca | GalR3 antagonist | OX1R antag-1 | GPR7 antagonist | OX1R antag-2 | GPR7 antag conf | MCHR1 antag
O=C(COC(=O)/C=C/c1ccc(Cl)cc1)NCCc1ccccc1 | – | – | – | 21 | – | – | –
Cc1cc(C(=O)N2CCC(Cc3ccccc3)CC2)c(C)o1 | – | – | – | 28 | – | 27 | 33
NS(=O)(=O)c1ccc(CCNCc2cc(Br)ccc2OCc2ccccc2F)cc1 | 60 | – | – | 38 | 49 | 53 | 76
Cc1csc(NC(=O)CSc2nncn2C)n1 | – | – | – | – | – | · | ·
CC(=O)O[C@@H]1C[C@H]2C(C)(C)C(=O)C=C[C@]2(C)[C@H]2CC[C@@]3(C)[C@H](c4ccoc4)OC(=O)[C@H]4O[C@]43[C@@]21C | – | – | – | 28.4 | – | 41.7 | –
CCOC(=O)[C@@H]1CCN(Cc2ccccc2)C[C@H]1c1ccccc1 | – | – | – | – | – | · | ·
COCCNC(=S)N1CCC(c2nc(-c3ccc(N(C)C)cc3)no2)CC1 | – | – | – | – | – | · | ·
C[C@H]1CC[C@H]2C(=O)N3[C@H](c4cccc(N5CCCC5=O)c4)[C@@H](C)CC[C@H]3C(=O)N2[C@@H]1c1cccc(N2CCCC2=O)c1 | – | · | – | – | – | · | ·
Cn1cc(-c2nnnn2-c2cccc(C(F)(F)F)c2)c(C(F)(F)F)n1 | – | – | – | – | – | · | ·
Cc1ccc(C)c(NC(=S)NCCN(C2CCCCC2)C2CCCC2)c1 | – | – | – | 46.0 | – | 43.6 | 35.6
CC(=O)OC[C@@H]1CN(Cc2ccccc2)C[C@H](n2cnc3c(N4CCN(c5ccccc5)CC4)ncnc32)O1 | · | – | · | · | · | · | ·
NS(=O)(=O)c1ccc(CCNCc2cc(Cl)ccc2OCc2ccccc2)cc1 | – | – | – | 28 | – | 27 | 57
CCCn1c2ccccc2c2nnc(SCCN3CCOCC3)nc21 | – | – | – | – | – | · | ·
CC(C)c1ccc(C(=O)Nc2nnc(S(=O)(=O)N3CCCCC3)s2)cc1 | – | – | – | 67 | – | – | 27
Cc1ccc(S(=O)(=O)N(C)Cc2ccc(-c3nnco3)cc2)cc1 | – | – | – | 26 | – | 47 | 42
CC(C)C[C@H](NC(=O)C1CC(=O)N(c2ccc3c(c2)OCO3)C1)C(=O)NC1CCCCC1 (some centres undefined) | – | – | – | – | – | · | ·
CCC(c1nnnn1Cc1ccco1)N1CCN(c2cc(Cl)ccc2C)CC1 (centres undefined) | – | – | – | 23 | – | 30 | 52
COc1ccccc1C1CC(c2ccc(Cl)cc2)Nc2ncnn21 (centres undefined) | – | – | – | · | – | · | –
Cc1cc(C)c(CSc2ncc(-c3ccc([N+](=O)[O-])cc3)[nH]2)c(C)c1 | 40.0 | – | 91.3 | 41.6 | 39.9 | 68.0 | 83.2
COc1cccc(NC(=O)Cn2c3ccc(F)cc3c3nc4n(c(=O)c32)CCCS4)c1 | – | – | – | – | – | · | ·
O=C(NC1CCN(C(=S)NCc2ccco2)CC1)c1cccc(F)c1 | – | – | – | – | – | · | ·
Cc1cc(C)c(NC(=O)CNC(=O)c2ccc(-n3cncn3)c([N+](=O)[O-])c2)c(C)c1 | – | – | – | · | – | · | ·
O=[N+]([O-])c1nn(-c2ccc3c(c2)OCCO3)n(O)c1=Nc1ccc(Cl)cc1 | – | – | – | 28 | – | 34 | –
Clc1ccc2c(NCc3ccco3)ncnc2c1 | – | – | – | 23 | – | – | –
O=C(Nc1sc2c(c1C(=O)O)CCCC2)c1cccs1 | – | – | – | – | – | · | ·
SMILES | CHO parental Ca | GalR3 antagonist | OX1R antag-1 | GPR7 antagonist | OX1R antag-2 | GPR7 antag conf | MCHR1 antag
CCC(=O)c1ccc(OCc2ccccc2)c(OC)c1 | – | – | – | – | – | · | ·
CC(C)SCCCCOc1ccc2ccccc2c1 | – | – | – | – | – | · | ·
O=C1COc2ccc(C(=O)COC(=O)Cn3cnc4ccccc43)cc2N1 | – | – | – | 24.2 | – | – | –
O=C(COc1ccc(Br)cc1CNCCc1ccccc1)NCc1ccccc1 | – | – | – | 31 | – | 40 | 54
O=c1[nH]c(SCCc2ccccc2)nc2c1CCC2 | · | – | · | · | · | · | ·
Cc1cc(N2CCCCC2)nc(NCc2ccccc2)n1 | – | – | – | 84.1 | – | 73.4 | 88.9
COc1ccccc1CCn1cnc(-c2ccccc2F)c1CC(C)C | · | – | · | · | · | · | ·
COc1ccc(C(C)NC(=O)c2cccc([N+](=O)[O-])c2)cc1OC (centres undefined) | – | – | – | – | – | · | ·
Cc1cc(-c2ccc(S(=O)(=O)N3CCN(c4cccc(C)c4C)CC3)s2)on1 | – | – | – | 29 | – | – | 40
NC1CCN(c2nc3c(cc2F)c(=O)c(C(=O)O)cn3-c2ccc(F)cc2F)C1 (centres undefined) | – | – | – | · | – | · | ·
CCOc1c(Br)cc(/C=C(\C#N)C(=O)NC2CC2)cc1OC | – | – | – | 24 | – | 47 | 41
O=C(Cc1ccc([N+](=O)[O-])cc1)c1ccccc1 | · | – | · | · | · | · | ·
COc1ccc(CCNC(=O)CCc2cn(C)c3ccccc23)c(OC)c1OC | – | – | – | – | – | · | ·
O=C(Nc1ccccc1C(=O)N1CCOCC1)c1ccc(F)cc1 | – | – | – | – | – | · | ·
O=C(COC(=O)/C=C/c1ccco1)NCc1ccccc1 | – | – | – | 27 | – | – | –
CCCCc1ccc(-c2ccc(Br)cc2)nc1 | – | – | – | 29.8 | – | – | –
CCN(CC)S(=O)(=O)c1ccc(N2Cc3ccccc3C2=N)cc1 | – | – | – | 22 | – | – | –
O=C(c1ccc([N+](=O)[O-])s1)N1CCN(c2ncccn2)CC1 | · | – | · | · | · | · | ·
COc1ccc(-c2ccc3c(n2)CCCN3Cc2ccccc2C(F)(F)F)cc1 | · | – | · | · | · | · | ·
Cc1ccccc1OCCNc1cc(N2CC(C)NC(C)C2)ccc1[N+](=O)[O-] (centres undefined) | – | · | – | 38.9 | – | 53.1 | 67.1
Cc1ccccc1NC(=O)C1CCCN(c2ncnc3onc(-c4ccc(F)cc4)c23)C1 (centres undefined) | – | – | – | 28 | – | 28 | –
CCOC(=O)c1ccccc1NC(=O)c1cccc([N+](=O)[O-])c1 | – | – | – | – | – | · | ·
COc1ccccc1-c1cc(C(=O)NC2CCN(C)CC2)c2ccc(Cl)c(C)c2n1 | – | – | – | 43 | – | 69 | 81
COc1ccc(S(=O)(=O)Nc2ccccc2C(F)(F)F)cc1 | – | – | – | – | – | · | ·
